Experimental findings from ChEMBL document CHEMBL1629539, “Configuration of the 5'-methyl group modulates the biophysical and biological properties of locked nucleic acid (LNA) oligonucleotides” (J Med Chem, 2010) are described below.

Active and inactive are the calls of the source. No cut-off for these calls is given here.

Series [1] has as its system Mus musculus. The series is described as follows: Toxicity in BALB/c mouse assessed as increase in spleen weight at 15 mg/kg, ip administered twice weekly for 3 weeks measured after 72 hrs post last dose. More on the design: dose 15 mg/kg, route intraperitoneal. It counts as organism-based. Conditions: in vivo. In outline:
(§1)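 Balb-c mice (n = 4/group) dosed ip twice a week for 3 weeks at 0.5, 1.5, 4.5 and 15 mg/kg of PTEN-targeting 14-mer phosphorothioate gapmer. Sacrifice 72 h after last dose. Liver PTEN mRNA by quantitative RT-PCR as % versus saline, with ED50 derived from dose-response. Plasma ALT (IU/L) recorded. Spleen weight given as fold increase over saline group.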

Series [2] concerns Mus musculus. The series is described as follows: Hepatoprotective activity in BALB/c mouse assessed as at 23 mg/kg, ip assessed as reduction of plasma alanine amino transferase levels after 72 hrs post dose. It counts as functional, organism-based. More on the design: dose 23 mg/kg. The method in brief:
(§2)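 Balb-c mice, 4 per group, one ip dose at 23 or 46 mg/kg of 14-mer fully phosphorothioate gapmer ASO targeting PTEN. Sacrifice 72 h after dosing. Liver PTEN mRNA quantified by quantitative RT-PCR, expressed as % down-regulation versus saline-treated animals. Plasma ALT (IU/L) measured after sacrifice.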

Series [3] has as its system Mus musculus. The series is described as follows: Toxicity in BALB/c mouse assessed as increase in spleen weight at 4.5 mg/kg, ip administered twice weekly for 3 weeks measured after 72 hrs post last dose. Conditions: in vivo. It counts as organism-based. More on the design: dose 4.5 mg/kg, route intraperitoneal. In outline: as §1
In series [4] the test system is Mus musculus. The series is described as follows: Hepatoprotective activity in BALB/c mouse assessed as at 46 mg/kg, ip assessed as reduction of plasma alanine amino transferase levels after 72 hrs post dose. More on the design: dose 46 mg/kg. It is filed as functional, organism-based. The method in brief:
as §2

Series [5] relates to Mus musculus. The series is described as follows: Toxicity in BALB/c mouse assessed as increase in spleen weight at 1.5 mg/kg, ip administered twice weekly for 3 weeks measured after 72 hrs post last dose. It is filed as organism-based. More on the design: dose 1.5 mg/kg, route intraperitoneal. To be noted: in vivo. In outline: as §1
Series [6] relates to Mus musculus. The series is described as follows: Reduction in PTEN mRNA expression in ip dosed BALB/c mouse liver administered twice weekly for 3 weeks measured after 72 hrs post last dose. It is filed as functional. The method in brief:
as §1

Series [7] relates to Mus musculus. The series is described as follows: Hepatotoxicity in BALB/c mouse liver at 60 mg/kg, ip administered as single dose measured 72 hrs post dose.
In series [8] the test system is Mus musculus. The series is described as follows: Reduction in PTEN mRNA expression in BALB/c mouse liver at 12 mg/kg, ip administered as single dose measured 72 hrs post dose. Conditions: route intraperitoneal. It is filed as functional. The method in brief:
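Single ip injection at 12 or 60 mg/kg of phosphorothioate gapmer (14-base deoxy gap, two modified nucleotides per wing) against PTEN in Balb-c mice, n = 4/group. After sacrifice, liver PTEN mRNA reported as % down-regulation versus saline controls, and plasma ALT (IU/L) measured as the liver toxicity read-out.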

On to `Cc1cn([C@@H]2O[C@@]3(COP(O)(=S)O[C@@H]4[C@H]5OC[C@]4(CO)O[C@H]5n4cc(C)c(=O)[nH]c4=O)CO[C@@H]2[C@@H]3OP(O)(=S)OC[C@@]23CO[C@@H]([C@H](n4cnc5c(N)ncnc54)O2)[C@@H]3OP(O)(=S)OC[C@@]23CO[C@@H]([C@H](n4cc(C)c(=O)[nH]c4=O)O2)[C@@H]3OP(O)(=S)OC[C@@]23CO[C@@H]([C@H](n4cnc5nc(N)[nH]c(=O)c54)O2)[C@@H]3OP(O)(=S)OC[C@@]23CO[C@@H]([C@H](n4cnc5nc(N)[nH]c(=O)c54)O2)[C@@H]3OP(O)(=S)OC[C@@]23CO[C@@H]([C@H](N4CCC(N)=NC4=O)O2)[C@@H]3OP(O)(=S)OC[C@@]23CO[C@@H]([C@H](n4cc(C)c(=O)[nH]c4=O)O2)[C@@H]3OP(O)(=S)OC[C@@]23CO[C@@H]([C@H](n4cnc5nc(N)[nH]c(=O)c54)O2)[C@@H]3OP(O)(=S)OC[C@@]23CO[C@@H]([C@H](n4ccc(N)nc4=O)O2)[C@@H]3OP(O)(=S)OC[C@@]23CO[C@@H]([C@H](n4cnc5c(N)ncnc54)O2)[C@@H]3OP(O)(=S)OC[C@@]23CO[C@@H]([C@H](n4cnc5nc(N)[nH]c(=O)c54)O2)[C@@H]3OP(O)(=S)OC[C@@]23CO[C@@H]([C@H](n4cc(C)c(N)nc4=O)O2)[C@@H]3OP(O)(=S)OC[C@@]23CO[C@@H]([C@H](n4ccc(=O)[nH]c4=O)O2)[C@@H]3O)c(=O)nc1N` (some centres undefined), for which the Activity entry is “Non-toxic” in the series on Mus musculus [1], “Toxic” in the series with Mus musculus [3] and “Toxic” in the series on Mus musculus [5]. Further, the result in the series with Mus musculus [2] and with Mus musculus [4] was inactive. Further, the ED50 (commonly the dose that gives a 50% effect, or the effect in half of the subjects) in the series with Mus musculus [6] came out at 3.1 mg/kg. In addition, the inhibition result in the series with Mus musculus [6] is “Dose-dependent effect”.

`Cc1cn([C@@H]2O[C@@]3(CO)CO[C@@H]2[C@@H]3OP(O)(=S)OC[C@@]23CO[C@@H]([C@H](n4cc(C)c(=O)[nH]c4=O)O2)[C@@H]3OP(O)(=S)OC[C@@]23CO[C@@H]([C@H](n4cnc5c(=O)[nH]c(N)nc54)O2)[C@@H]3OP(O)(=S)OC[C@@]23CO[C@@H]([C@H](n4ccc(N)nc4=O)O2)[C@@H]3OP(O)(=S)OC[C@@]23CO[C@@H]([C@H](n4cc(C)c(=O)[nH]c4=O)O2)[C@@H]3OP(O)(=S)OC[C@@]23CO[C@@H]([C@H](n4cnc5ncnc(N)c54)O2)[C@@H]3OP(O)(=S)OC[C@@]23CO[C@@H]([C@H]([n+]4c[nH]c5nc(N)[nH]c(=O)c54)O2)[C@@H]3OP(O)(=S)OC[C@@]23CO[C@@H]([C@H](n4ccc(N)nc4=O)O2)[C@@H]3OP(O)(=S)OC[C@@]23CO[C@@H]([C@H](n4ccc(N)nc4=O)O2)[C@@H]3OP(O)(=S)OC[C@@]23CO[C@@H]([C@H](n4cc(C)c(=O)[nH]c4=O)O2)[C@@H]3OP(O)(=S)OC[C@@]23CO[C@@H]([C@H](n4ccc(N)nc4=O)O2)[C@@H]3OP(O)(=S)OC[C@@]23CO[C@@H]([C@H](n4cc(C)c(=O)[nH]c4=O)O2)[C@@H]3OP(O)(=S)OC[C@@]23CO[C@@H]([C@H]([n+]4c[nH]c5nc(N)[nH]c(=O)c54)O2)[C@@H]3OP(O)(=S)OC[C@@]23CO[C@@H]([C@H]([n+]4c[nH]c5nc(N)[nH]c(=O)c54)O2)[C@@H]3OP(O)(=S)OC[C@@]23CO[C@@H]([C@H](n4cnc5ncnc(N)c54)O2)[C@@H]3OP(O)(=S)OC[C@@]23CO[C@@H]([C@H](n4cc(C)c(=O)[nH]c4=O)O2)[C@@H]3OP(O)(=S)OC[C@@]23CO[C@@H]([C@H](n4cc(C)c(=O)[nH]c4=O)O2)[C@@H]3OP(O)(=S)OC[C@@]23CO[C@@H]([C@H](n4cc(C)c(=O)[nH]c4=O)O2)[C@@H]3O)c(=O)nc1N` (some centres undefined): the Activity entry in the series with Mus musculus [7] was “Toxic”. Moreover, the inhibition in vivo (in general, how much of the control response was suppressed) at 12 mg/kg in the series with Mus musculus [8] stood at 90%.
